Test results taken from ChEMBL document CHEMBL3868633, “Linker dependent intercalation of bisbenzimidazole-aminosugars in an RNA duplex; selectivity in RNA vs. DNA binding” (Bioorg Med Chem Lett, 2016).
Activity calls are given as the source filed them. The calls are words filed in the database; no cut-off is given here.

Tests used:
[1] = Inhibition of ethidium bromide binding to r(CGCAAAUUUGCG)2 RNA (unknown origin) at 1:1 ratio of ligand:RNA measured after 5 mins by fluorescent intercalator displacement assay relative to control
Outline: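 Buffer is 10 mM sodium cacodylate, 0.5 mM EDTA, 100 mM NaCl, pH 7.0, at 23 °C. Read-out is the percent change in fluorescence emission on ligand addition.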

[2] = Binding affinity to poly(rA).(rU) RNA duplex (unknown origin) assessed as appearance of negative induced LD signal at 348 nanometer at 100 uM after 5 mins by microvolume couette flow linear dichroism method
Outline: (§1)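 Linear dichroism spectra of poly(rA)•(rU) (1 mM/bp) alone and mixed with ligand at rbd 10. Run in 10 mM sodium cacodylate, 0.5 mM EDTA, 100 mM NaCl, pH 7.0, at room temperature.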

[3] = Binding affinity to poly(rA).(rU) RNA duplex (unknown origin) assessed as thermal stability by measuring change in melting temperature at 5 uM by UV-Vis spectrophotometry
Outline: (§2)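 UV thermal denaturation of poly(rA)•(rU) duplex at 15 µM/bp, with and without ligand, in 10 mM sodium cacodylate, 0.5 mM EDTA, 100 mM NaCl, pH 7.0. ΔTm is the shift from the melting temperature of free RNA.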

[4] = Binding affinity to d(CGCAAATTTGCG)2 DNA (unknown origin) assessed as thermal stability by measuring change in melting temperature by UV-Vis spectrophotometry
[5] = Binding affinity to r(CGCAAAUUUGCG)2 RNA duplex (unknown origin) assessed as thermal stability by measuring change in melting temperature at 5 uM by UV-Vis spectrophotometry
[6] = Binding affinity to poly(rA).(rU) RNA duplex (unknown origin) assessed as change in LD signal at 260 nanometer at 100 uM after 5 mins by microvolume couette flow linear dichroism method; outline: as §1
[7] = Inhibition of ethidium bromide binding to r(CGCAAAUUUGCG)2 RNA (unknown origin) after 5 mins by fluorescent intercalator displacement assay
[8] = Binding affinity to poly(rA).(rU) RNA duplex (unknown origin) assessed as decrease in CD band intensity at 263 nanometer measured after 5 mins by circular dichroism titration method
Outline: (§3)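 Poly(rA)•(rU) at 40 µM/bp in 10 mM sodium cacodylate, 0.5 mM EDTA, 100 mM NaCl, pH 7.0, 25 °C. Concentrated ligand added serially, with 5 min equilibration before each CD scan. Each measurement averages two scans. Changes in nucleic acid CD intensity are plotted against rbd (RNA base pairs per drug) to derive binding site size.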

[9] = Binding affinity to poly(rA).(rU) RNA duplex (unknown origin) assessed as appearance of induced CD band at 320 to 380 nanometer measured after 5 mins by circular dichroism titration method; outline: as §3
[10] = Binding affinity to poly(rA).(rU) RNA duplex (unknown origin) assessed as change in CD band intensity at 266 nanometer measured after 5 mins by circular dichroism titration method
Outline: (§4)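 Circular dichroism titration of poly(rA)•(rU) at 40 µM/bp in 10 mM sodium cacodylate, 0.5 mM EDTA, 100 mM NaCl, pH 7.0, at 25 °C. Concentrated ligand is added serially, with five minutes of equilibration after each addition. Each spectrum is the average of two scans. Binding site size (rbd, RNA base pairs per drug) is taken from the change in nucleic acid CD intensity.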

[11] = Binding affinity to poly(rA).(rU) RNA duplex (unknown origin) assessed as thermal stability by measuring change in melting temperature at 5 uM in presence of neomycin by UV-Vis spectrophotometry
[12] = Binding affinity to poly(rA).(rU) RNA duplex (unknown origin) assessed as hypochromicity at 3 uM by UV-vis absorption method
[13] = Binding affinity to poly(rA).(rU) RNA duplex (unknown origin) assessed as red shift at 3 uM by UV-vis absorption method
[14] = Binding affinity to poly(rA).(rU) RNA duplex (unknown origin) assessed as appearance of unidirectional induced CD at 347 nanometer measured after 5 mins by circular dichroism titration method; outline: as §4
[15] = Binding affinity to poly(rA).(rU) RNA duplex (unknown origin) assessed as appearance of negative induced CD at 347 nanometer measured after 5 mins by circular dichroism titration method; outline: as §4
[16] = Binding affinity to poly(rA).(rU) RNA duplex (unknown origin) assessed as isosbestic point at 362 nanometer at 3 uM by UV-vis absorption method
[17] = Binding affinity to poly(rA).(rU) RNA duplex (unknown origin) measured after 5 mins by circular dichroism titration method; outline: as §4
[18] = Binding affinity to poly(rA).(rU) RNA duplex (unknown origin) assessed as thermal stability by measuring change in melting temperature at 5 uM in presence of Hoechst 33258 by UV-Vis spectrophotometry; outline: as §2

For `CN1CCN(c2ccc3nc(-c4ccc5nc(-c6ccc(OCCCCCCCCOCc7cn(C[C@H]8O[C@@H](O[C@@H]9[C@@H](O)[C@H](N)C[C@H](N)[C@H]9O[C@H]9O[C@H](CN)[C@@H](O)[C@H](O)[C@H]9N)[C@H](O)[C@@H]8O[C@H]8OC(CN)[C@@H](O)[C@H](O)[C@H]8N)nn7)cc6)[nH]c5c4)[nH]c3c2)CC1` (stereo not given in full), the inhibition [1] was 20.7 to 36.2%, the Activity [2] was “Active” and the ΔTm [3] was 21.9 °C. It also gave a ΔTm [4] of 21.7 °C.
`C#CCOCCCCCCCCCCOc1ccc(-c2nc3ccc(-c4nc5ccc(N6CCN(C)CC6)cc5[nH]4)cc3[nH]2)cc1` gave a ΔTm [3] of 0.3 °C.
Compound `C#CCOCCCCCCCCOc1ccc(-c2nc3ccc(-c4nc5ccc(N6CCN(C)CC6)cc5[nH]4)cc3[nH]2)cc1` has a ΔTm [3] of 0.7 °C.
`C#CCOc1ccc(-c2nc3ccc(-c4nc5ccc(N6CCN(C)CC6)cc5[nH]4)cc3[nH]2)cc1` showed a ΔTm [3] of 0 °C.
For `CN1CCN(c2ccc3nc(-c4ccc5nc(-c6ccc(OCCCCCCCCc7cn(C[C@H]8O[C@@H](O[C@@H]9[C@@H](O)[C@H](N)C[C@H](N)[C@H]9O[C@H]9O[C@H](CN)[C@@H](O)[C@H](O)[C@H]9N)[C@H](O)[C@@H]8O[C@H]8OC(CN)[C@@H](O)[C@H](O)[C@H]8N)nn7)cc6)[nH]c5c4)[nH]c3c2)CC1` (stereo not given in full), the inhibition [1] was 20.7 to 36.2%, the Activity [2] was “Active” and the ΔTm [4] was 13.2 °C. The ΔTm [5] was 16.2 °C.
For `CN1CCN(c2ccc3nc(-c4ccc5nc(-c6ccc(OCCCCc7cn(C[C@H]8O[C@@H](O[C@@H]9[C@@H](O)[C@H](N)C[C@H](N)[C@H]9O[C@H]9O[C@H](CN)[C@@H](O)[C@H](O)[C@H]9N)[C@H](O)[C@@H]8O[C@H]8OC(CN)[C@@H](O)[C@H](O)[C@H]8N)nn7)cc6)[nH]c5c4)[nH]c3c2)CC1` (stereo not given in full), the inhibition [1] was 20.7 to 36.2%, the Activity [6] was “Active” and the Activity [2] was “Active”. It also gave a ΔTm [4] of 22.8 °C, a Ka [7] of 8.8 ×10⁶ /M and a ΔTm [5] of 15.1 °C.
For `C#CCOCCOCCOCCOCCOCCOCCOc1ccc(-c2nc3ccc(-c4nc5ccc(N6CCN(C)CC6)cc5[nH]4)cc3[nH]2)cc1`, the ΔTm [3] was 0.2 °C.
In the case of `C#CCCCCCCCCCOc1ccc(-c2nc3ccc(-c4nc5ccc(N6CCN(C)CC6)cc5[nH]4)cc3[nH]2)cc1`, the ΔTm [3] is reported as -0.4 °C.
In the case of `C#CCCCCOc1ccc(-c2nc3ccc(-c4nc5ccc(N6CCN(C)CC6)cc5[nH]4)cc3[nH]2)cc1`, the ΔTm [3] is reported as -1.2 °C.
For `CN1CCN(c2ccc3[nH]c(-c4ccc5[nH]c(-c6ccc(O)cc6)nc5c4)nc3c2)CC1`, the inhibition [1] was 8.2%, the Activity [8] was “Active” and the Activity [9] was “Active”. The Activity [10] was “Active”, the ΔTm [11] was 10.5 °C and the ΔTm [3] was 0.4 °C. For the same compound, the Activity [12] was 32.2% and the Activity [13] was 1 nm.
For `CN1CCN(c2ccc3nc(-c4ccc5nc(-c6ccc(OCCCCCCOCc7cn(C[C@H]8O[C@@H](O[C@@H]9[C@@H](O)[C@H](N)C[C@H](N)[C@H]9O[C@H]9O[C@H](CN)[C@@H](O)[C@H](O)[C@H]9N)[C@H](O)[C@@H]8O[C@H]8OC(CN)[C@@H](O)[C@H](O)[C@H]8N)nn7)cc6)[nH]c5c4)[nH]c3c2)CC1` (stereo not given in full), the inhibition [1] was 20.7 to 36.2%, the Activity [10] was “Active” and the Activity [14] was “Active”. The Activity [15] was “Active”, the Activity [2] was “Active” and the Activity [16] was “Active”. It also gave a ΔTm [3] of 15.8 to 19 °C, a ΔTm [4] of 22.2 °C and an Activity [12] of 34.1%. It also gave an Activity [13] of 10 nm.
In the case of `CN1CCN(c2ccc3nc(-c4ccc5nc(-c6ccc(OCc7cn(C[C@H]8O[C@@H](O[C@@H]9[C@@H](O)[C@H](N)C[C@H](N)[C@H]9O[C@H]9O[C@H](CN)[C@@H](O)[C@H](O)[C@H]9N)[C@H](O)[C@@H]8O[C@H]8OC(CN)[C@@H](O)[C@H](O)[C@H]8N)nn7)cc6)[nH]c5c4)[nH]c3c2)CC1` (stereo not given in full), the inhibition [1] is reported as 20.7 to 36.2%, the Activity [2] is reported as “Active” and the ΔTm [4] is reported as 23.8 °C. It also gave a ΔTm [5] of 9.1 °C.
With `CN1CCN(c2ccc3nc(-c4ccc5nc(-c6ccc(OCCCCOCc7cn(C[C@H]8O[C@@H](O[C@@H]9[C@@H](O)[C@H](N)C[C@H](N)[C@H]9O[C@H]9O[C@H](CN)[C@@H](O)[C@H](O)[C@H]9N)[C@H](O)[C@@H]8O[C@H]8OC(CN)[C@@H](O)[C@H](O)[C@H]8N)nn7)cc6)[nH]c5c4)[nH]c3c2)CC1` (stereo not given in full) the inhibition [1] was 20.7 to 36.2%, the Activity [2] was “Active” and the ΔTm [3] was 15 °C. It also gave a ΔTm [4] of 24.6 °C.
For `C#CCOCCCCOc1ccc(-c2nc3ccc(-c4nc5ccc(N6CCN(C)CC6)cc5[nH]4)cc3[nH]2)cc1`, the ΔTm [3] was 0.3 °C.
`C#CCOCCCCCCOc1ccc(-c2nc3ccc(-c4nc5ccc(N6CCN(C)CC6)cc5[nH]4)cc3[nH]2)cc1` showed a ΔTm [3] of 0.3 °C.
Compound `C#CCOCCCCCCCCCCCCOc1ccc(-c2nc3ccc(-c4nc5ccc(N6CCN(C)CC6)cc5[nH]4)cc3[nH]2)cc1` has a ΔTm [3] of -0.2 °C.
In the case of `CN1CCN(c2ccc3nc(-c4ccc5nc(-c6ccc(OCCCCCCCCCCCCOCc7cn(C[C@H]8O[C@@H](O[C@@H]9[C@@H](O)[C@H](N)C[C@H](N)[C@H]9O[C@H]9O[C@H](CN)[C@@H](O)[C@H](O)[C@H]9N)[C@H](O)[C@@H]8O[C@H]8OC(CN)[C@@H](O)[C@H](O)[C@H]8N)nn7)cc6)[nH]c5c4)[nH]c3c2)CC1` (stereo not given in full), the inhibition [1] is reported as 20.7 to 36.2%, the Activity [2] is reported as “Active” and the ΔTm [4] is reported as 18.2 °C.
With `CN1CCN(c2ccc3nc(-c4ccc5nc(-c6ccc(OCCCCCCCCCCOCc7cn(C[C@H]8O[C@@H](O[C@@H]9[C@@H](O)[C@H](N)C[C@H](N)[C@H]9O[C@H]9O[C@H](CN)[C@@H](O)[C@H](O)[C@H]9N)[C@H](O)[C@@H]8O[C@H]8OC(CN)[C@@H](O)[C@H](O)[C@H]8N)nn7)cc6)[nH]c5c4)[nH]c3c2)CC1` (stereo not given in full) the inhibition [1] was 20.7 to 36.2%, the Activity [2] was “Active” and the ΔTm [3] was 20.3 °C. It also gave a ΔTm [4] of 19 °C.
In the case of `NC[C@@H]1O[C@H](O[C@H]2[C@@H](O)[C@H](O[C@@H]3[C@@H](O)[C@H](N)C[C@H](N)[C@H]3O[C@H]3O[C@H](CN)[C@@H](O)[C@H](O)[C@H]3N)O[C@@H]2CO)[C@H](N)[C@@H](O)[C@@H]1O`, the inhibition [1] is reported as 20.4%, the Activity [10] is reported as “Active” and the Activity [17] is reported as “Active”. The ΔTm [18] was 10.5 °C and the ΔTm [3] was 10.8 °C.
In the case of `CN1CCN(c2ccc3nc(-c4ccc5nc(-c6ccc(OCCOCCOCCOCCOCCOCCOCc7cn(C[C@H]8O[C@@H](O[C@@H]9[C@@H](O)[C@H](N)C[C@H](N)[C@H]9O[C@H]9O[C@H](CN)[C@@H](O)[C@H](O)[C@H]9N)[C@H](O)[C@@H]8O[C@H]8OC(CN)[C@@H](O)[C@H](O)[C@H]8N)nn7)cc6)[nH]c5c4)[nH]c3c2)CC1` (stereo not given in full), the inhibition [1] is reported as 20.7 to 36.2%, the Activity [2] is reported as “Active” and the ΔTm [4] is reported as 16.4 °C. The ΔTm [5] was 7.2 °C.
